Assay results taken from ChEMBL document CHEMBL4513216, “Probing the Open Global Health Chemical Diversity Library for Multistage-Active Starting Points for Next-Generation Antimalarials” (ACS Infect Dis, 2020).

Assay: Toxicity liver stage against HepG2, at 10uM
Type: cell-based
Parameters: test concentration 10 uM, cell line HepG2-A16-CD81EGFP
Conditions: human, HepG2-A16-CD81EGFP cells; read-out: INHIBITION
Outline: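 Uninfected HepG2-A16-CD81EGFP cells, 3 × 10^3 per well, 1536-well, plated on prespotted compound at 10 μM final, parasite-free screening media added to match infected plates; puromycin 10 μM positive, DMSO 0.5% negative; run in parallel with 48 h PbLuc assay at 37 °C, 5% CO2; viability by CellTiter-Glo luminescence, normalized to controls.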

Going from `Cc1cccc(OC2CCN(c3nc(N)nc4[nH]cnc34)CC2)c1` to `CCOc1cccc(CNC2CCCN(Cc3noc(C)n3)C2)c1` (stereo not given), the cytotoxicity at 10 µM falls from 35.4% to -2.3%.

Going from `CC(C)Cc1ncc2c(n1)CN(c1nc(N(C)C)nc3c1CCCC3)C2` to `CC(C)c1nc2c(n1C)CCN(Cc1nc(-c3ccsc3)no1)C2`, the cytotoxicity at 10 µM falls from 2.27% to -6.46%.

Compared with `O=C(CNCC1(O)CCCN(Cc2cccc(F)c2F)C1=O)NC1CC1` (stereo not given), `CN(C)CC1(O)CCCN(Cc2ccccc2OCC(=O)N(C)C)C1` (stereo not given) is higher in cytotoxicity at 10 µM: -4.02% for the first, -1.21% for the second.

First: CN(C)C(=O)N1CCCC(C(=O)N(C)CCCc2cnn(C)c2)C1 (stereo not given)
Second: Cn1ncc(N2CCOC(CCNC(=O)N3CCCCC3)C2)cc1=O (stereo not given)
The cytotoxicity at 10 µM of the first is higher: -0.645% for the first, -1.25% for the second.

Going from `COCC(NC1CCSCC1)c1ccnn1C` (stereo not given) to `COCCN1C[C@@H]2COC[C@@H](CC(=O)NCc3cccnc3)[C@@H]2C1`, the cytotoxicity at 10 µM falls from 13.5% to 12%.

First: CCCc1nc(N2CCCC3(CCNC3)C2)c2cnn(C)c2n1 (stereo not given)
Second: CCOc1ccccc1C(=O)N1CCCC1c1ncc2c(n1)CCNC2 (stereo not given)
The cytotoxicity at 10 µM of the first is lower: -47.8% for the first, 8.3% for the second.

First: CCc1cn[nH]c1C1CCCN(C(=O)c2ncoc2C(C)C)C1 (stereo not given)
Second: Cc1cc(C2CCCN(C(=O)c3c(C)nn4cccnc34)C2)n[nH]1 (stereo not given)
The cytotoxicity at 10 µM of the first is higher: 1.86% for the first, -0.457% for the second.

Compared with `O=C(CCc1nc2ccccc2[nH]1)NC1CCOC2(CCOCC2)C1` (stereo not given), `O=C(c1ccc(C2CCCN2)s1)N1CCC2(CCCO2)CC1` (stereo not given) is lower in cytotoxicity at 10 µM: 9.64% for the first, -7.13% for the second.

Going from `CCc1cc(N[C@@H](CC(C)C)C(N)=O)n2nc(C)c(C)c2n1` to `CCOc1ncccc1CNCc1c(C)nn(C)c1N(C)C`, the cytotoxicity at 10 µM falls from 7.33% to -1.35%.

Going from `COc1ccccc1CC(=O)N1CCCC(c2nccn2CC(N)=O)C1` (stereo not given) to `CCOc1ccc(Cl)c(C(=O)N2CCCN(CC(N)=O)CC2)n1`, the cytotoxicity at 10 µM falls from 12.9% to -1.26%.

First: Cc1cc(C)nc(CN(C)C(=O)c2ccccc2C2CCNC2)c1 (stereo not given)
Second: Cc1cccc(C(C(=O)NCc2csc(-c3ncccn3)n2)N(C)C)c1 (stereo not given)
The cytotoxicity at 10 µM of the first is lower: 1.64% for the first, 2.14% for the second.

First: Cc1ncsc1-c1nc(CC2CCN(C)CC2)nn1Cc1ccccc1
Second: CCCN1CCC(c2nc3ccc(-c4cccc(F)c4)cn3n2)CC1
The cytotoxicity at 10 µM of the first is higher: 10.2% for the first, -125% for the second.

Going from `CCN(c1ccc(C(=O)N2CCC(C(N)=O)CC2)cc1)S(=O)(=O)CC` to `CCC(N)C(=O)N1CCC(OCc2ccc(Cl)c(Cl)c2)CC1` (stereo not given), the cytotoxicity at 10 µM falls from 11.6% to -12%.

First: COc1ccc(-c2cccc3c2OC(CN)C3)cc1F (stereo not given)
Second: Cc1ccc(-c2nc(CNC3CCc4ncnn4C3)cs2)cc1 (stereo not given)
The cytotoxicity at 10 µM of the first is lower: -51.4% for the first, -9.27% for the second.

Compared with `Cc1nsc(NC(=O)NC2CCN(C)CC2)n1`, `CC(=O)NCCNC(=O)CNC1CCCN(c2ccc(C)nn2)C1` (stereo not given) is higher in cytotoxicity at 10 µM: -10.7% for the first, 3.47% for the second.

Going from `CC(=O)c1ccc(OCC(C)O)cc1O` (stereo not given) to `CN(C)C(=O)CO[C@H]1CN(Cc2ccc3c(c2)OCO3)[C@@H]2COC[C@H]12`, the cytotoxicity at 10 µM rises from -8.02% to 5.9%.

Compared with `Cc1cc(-n2cncn2)n2ncnc2n1`, `c1ccc2oc(CCCN3CCOC(Cn4cncn4)C3)nc2c1` (stereo not given) is higher in cytotoxicity at 10 µM: -4.05% for the first, 1.52% for the second.

First: CCOCCN1CCN(Cc2coc(-c3cccc(F)c3)n2)CC1
Second: Fc1cccc(-c2nnn3c2COCC(CNCc2nccs2)C3)c1 (stereo not given)
The cytotoxicity at 10 µM of the first is higher: -2.87% for the first, -112% for the second.

Going from `O=C1COc2cc(C(=O)NS(=O)(=O)c3cccc(Cl)c3)ccc2N1` to `CCOc1ccccc1C(=O)NS(=O)(=O)c1ccc2c(c1)OCCCO2`, the cytotoxicity at 10 µM rises from -4.01% to 5.04%.

First: O=C(NCCNc1cnccn1)N1CCCCCC1
Second: CN(C)C(=O)c1cnc2n1CCN(Cc1cccnc1)C2
The cytotoxicity at 10 µM of the first is higher: -3.33% for the first, -67% for the second.

First: CC(=O)N1CCCN(C(=O)c2cnn(-c3ccccc3Cl)c2)CC1
Second: CN1CCCN(C(=O)c2cc(-c3cc[nH]n3)n3ccccc23)CC1
The cytotoxicity at 10 µM of the first is lower: -11.4% for the first, 11% for the second.

Going from `Cc1nn(C)c(C)c1NC(=O)CN1CCOC(Cn2cccn2)C1` (stereo not given) to `Cc1cc(C)cc(CN2C[C@H]3COC[C@H](N4CCN(C)CC4)[C@H]3C2)c1`, the cytotoxicity at 10 µM falls from -1.81% to -93.7%.

Compared with `Cc1cncc(C(=O)N2CCCCC2c2nc(C)cs2)c1` (stereo not given), `Cc1cccc(CN2C(=O)C[C@@H]3[C@@H]2CCN3Cc2ccsc2)n1` is lower in cytotoxicity at 10 µM: -3.66% for the first, -6.63% for the second.

Going from `CCCn1nc2c(cc1=O)CN(CCCS(N)(=O)=O)CC2` to `CN1C(=O)[C@@H]2CC[C@H]1CN(Cc1cccc(OCc3ccccn3)c1)C2`, the cytotoxicity at 10 µM rises from -2.48% to 5.52%.

Going from `c1coc(CN2CCO[C@H]3[C@H](OCC4CCCC4)CC[C@@H]32)c1` to `Cc1ccoc1C(=O)N1CC[C@H]2[C@H](C[C@@H](CN3CCCC3)N2C)C1`, the cytotoxicity at 10 µM falls from 19.7% to 4.42%.

First: C[C@@H]1CN(Cc2ccsc2)C[C@]12CCN(Cc1cccnc1)C2=O
Second: CN(Cc1ccccn1)C1CC2(CCN(Cc3ccccn3)CC2)C1
The cytotoxicity at 10 µM of the first is higher: 7.62% for the first, -87% for the second.

Compared with `CCN(CC)S(=O)(=O)N1CC[C@H](c2ccccc2)[C@H]2NCCCC[C@H]21`, `CC(C)Cn1cc2nc(N3CCCC3)[nH]cc-2c1=O` is higher in cytotoxicity at 10 µM: -39.5% for the first, 9.6% for the second.

In the case of `Cc1noc(C)c1CN1CCOCC12CCN(c1ncccn1)CC2`, the cytotoxicity at 10 µM was -104%.
